From ChEMBL document CHEMBL3352666, “Human Toll-like receptor 8-selective agonistic activities in 1-alkyl-1H-benzimidazol-2-amines” (J Med Chem, 2014) come the findings set out here.

The target of assay [1] is Nucleotide-binding oligomerization domain-containing protein 2 (Homo sapiens, UniProt Q9HC29). Briefly: Antagonist activity at human NOD2 stably expressed in HEK293 cells co-expressing secreted alkaline phosphatase assessed as NF-kappaB induction by liquid handler-assisted reporter gene assay. It is filed as cell-based. For orientation: In a reporter assay the amount or activity of a reporter protein is the signal.
Nucleotide-binding oligomerization domain-containing protein 2, sequence (Q9HC29 whole entry, the tested form may be a part): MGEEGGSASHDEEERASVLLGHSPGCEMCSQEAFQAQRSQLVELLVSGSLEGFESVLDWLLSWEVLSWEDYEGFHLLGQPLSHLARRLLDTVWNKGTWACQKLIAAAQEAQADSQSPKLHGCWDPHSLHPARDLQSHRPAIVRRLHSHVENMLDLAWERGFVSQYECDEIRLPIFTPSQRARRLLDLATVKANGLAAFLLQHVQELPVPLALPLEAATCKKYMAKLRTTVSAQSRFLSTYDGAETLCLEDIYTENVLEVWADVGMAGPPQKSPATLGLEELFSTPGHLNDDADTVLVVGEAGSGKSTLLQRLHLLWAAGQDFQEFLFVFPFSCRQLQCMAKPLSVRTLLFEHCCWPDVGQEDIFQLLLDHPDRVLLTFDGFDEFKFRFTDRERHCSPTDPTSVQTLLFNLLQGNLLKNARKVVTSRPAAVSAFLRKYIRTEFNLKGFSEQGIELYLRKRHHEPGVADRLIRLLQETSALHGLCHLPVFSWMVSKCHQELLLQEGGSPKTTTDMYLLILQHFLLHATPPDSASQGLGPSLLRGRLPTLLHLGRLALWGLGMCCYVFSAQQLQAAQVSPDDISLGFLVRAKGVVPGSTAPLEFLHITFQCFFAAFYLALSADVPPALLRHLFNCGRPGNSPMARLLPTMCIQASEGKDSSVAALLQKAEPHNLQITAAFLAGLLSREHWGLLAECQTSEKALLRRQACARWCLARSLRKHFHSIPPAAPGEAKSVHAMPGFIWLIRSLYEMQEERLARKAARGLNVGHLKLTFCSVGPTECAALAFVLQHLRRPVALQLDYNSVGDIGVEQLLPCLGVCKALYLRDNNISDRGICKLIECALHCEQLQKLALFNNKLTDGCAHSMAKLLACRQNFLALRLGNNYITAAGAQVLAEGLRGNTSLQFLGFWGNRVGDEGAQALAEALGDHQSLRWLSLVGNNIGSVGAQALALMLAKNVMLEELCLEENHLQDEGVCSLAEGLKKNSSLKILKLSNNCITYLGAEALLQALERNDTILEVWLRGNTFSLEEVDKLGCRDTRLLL

The target of assay [2] is T1, Nucleotide-binding oligomerization domain-containing protein 1 (Homo sapiens, UniProt Q9Y239).
T1 sequence (Q9Y239 whole entry): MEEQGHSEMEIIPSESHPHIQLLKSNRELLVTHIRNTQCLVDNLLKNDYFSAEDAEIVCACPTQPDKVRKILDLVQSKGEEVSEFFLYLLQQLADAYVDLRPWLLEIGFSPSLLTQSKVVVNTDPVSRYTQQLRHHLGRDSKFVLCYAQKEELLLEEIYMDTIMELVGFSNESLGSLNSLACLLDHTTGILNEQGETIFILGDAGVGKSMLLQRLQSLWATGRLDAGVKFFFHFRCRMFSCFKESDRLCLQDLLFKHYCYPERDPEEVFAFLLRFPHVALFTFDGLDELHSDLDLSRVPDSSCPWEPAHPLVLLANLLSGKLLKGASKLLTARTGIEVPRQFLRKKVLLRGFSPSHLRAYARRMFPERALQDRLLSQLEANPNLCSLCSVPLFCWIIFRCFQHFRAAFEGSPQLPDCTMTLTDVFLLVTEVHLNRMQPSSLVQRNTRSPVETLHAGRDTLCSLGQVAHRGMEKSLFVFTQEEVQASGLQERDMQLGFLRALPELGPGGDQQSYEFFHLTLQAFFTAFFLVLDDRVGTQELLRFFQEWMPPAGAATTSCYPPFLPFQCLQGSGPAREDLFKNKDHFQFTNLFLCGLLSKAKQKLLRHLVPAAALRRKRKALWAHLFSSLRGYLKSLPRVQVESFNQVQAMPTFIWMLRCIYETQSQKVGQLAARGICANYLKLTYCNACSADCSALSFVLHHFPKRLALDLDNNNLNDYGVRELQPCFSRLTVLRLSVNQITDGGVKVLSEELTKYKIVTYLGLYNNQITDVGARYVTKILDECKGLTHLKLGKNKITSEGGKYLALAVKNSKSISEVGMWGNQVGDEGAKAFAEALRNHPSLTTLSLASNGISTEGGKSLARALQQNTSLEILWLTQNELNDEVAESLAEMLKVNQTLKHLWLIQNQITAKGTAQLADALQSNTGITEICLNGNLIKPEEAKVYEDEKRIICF
The assay is described as follows: Antagonist activity at human NOD1 stably expressed in HEK293 cells co-expressing secreted alkaline phosphatase assessed as NF-kappaB induction by liquid handler-assisted reporter gene assay. It is filed as cell-based.

The target in assay [3] is T2, Toll-like receptor 8 (Homo sapiens) (UniProt Q9NR97).
T2 sequence (whole entry): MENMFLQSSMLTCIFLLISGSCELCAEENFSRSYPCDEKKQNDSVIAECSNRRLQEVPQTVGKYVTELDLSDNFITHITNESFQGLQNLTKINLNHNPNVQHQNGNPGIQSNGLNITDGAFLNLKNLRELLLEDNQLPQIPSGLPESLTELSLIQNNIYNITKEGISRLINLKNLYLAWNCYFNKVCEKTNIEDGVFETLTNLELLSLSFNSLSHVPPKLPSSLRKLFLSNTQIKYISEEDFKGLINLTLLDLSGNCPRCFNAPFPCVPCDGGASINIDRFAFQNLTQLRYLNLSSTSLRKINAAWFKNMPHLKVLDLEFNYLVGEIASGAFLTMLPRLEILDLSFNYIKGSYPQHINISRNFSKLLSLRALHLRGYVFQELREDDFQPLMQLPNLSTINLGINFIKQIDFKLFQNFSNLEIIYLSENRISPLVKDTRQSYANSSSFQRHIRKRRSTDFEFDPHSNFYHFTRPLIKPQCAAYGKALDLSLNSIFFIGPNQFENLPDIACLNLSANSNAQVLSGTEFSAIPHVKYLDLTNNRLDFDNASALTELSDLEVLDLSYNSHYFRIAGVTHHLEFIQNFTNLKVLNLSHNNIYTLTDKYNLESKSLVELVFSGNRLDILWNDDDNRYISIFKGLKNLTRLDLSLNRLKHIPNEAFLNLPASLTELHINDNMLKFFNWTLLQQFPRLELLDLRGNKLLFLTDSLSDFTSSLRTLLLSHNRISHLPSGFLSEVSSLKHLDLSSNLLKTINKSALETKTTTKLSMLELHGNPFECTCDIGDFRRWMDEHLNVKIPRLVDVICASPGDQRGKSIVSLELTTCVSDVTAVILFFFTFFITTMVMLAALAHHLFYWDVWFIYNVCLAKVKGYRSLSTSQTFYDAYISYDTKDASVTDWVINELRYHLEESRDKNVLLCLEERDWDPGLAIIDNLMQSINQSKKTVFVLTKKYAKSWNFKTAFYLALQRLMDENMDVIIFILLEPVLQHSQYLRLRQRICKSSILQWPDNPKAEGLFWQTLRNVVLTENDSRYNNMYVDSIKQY
The assay is described as follows: Induction of TLR8-mediated IL-12p40 in human PBMC after 12 hrs by immunoassay. In outline:
(§1)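 Fresh PBMCs were isolated from venous blood on Ficoll-Hypaque gradients and plated at 10^5 cells in 100 µL per well. They were stimulated 12 h with graded compound concentrations. Centrifuged supernatants were assayed in duplicate by multiplexed analyte-specific cytokine bead array.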

Assay [4] deals with T2, Toll-like receptor 8 (Homo sapiens). Briefly: Induction of TLR8-mediated IFN-gamma in human PBMC after 12 hrs by immunoassay. In outline: as §1
Assay [5] can be described thus: Upregulation of CD69 expression in human NK cells at 0.1 to 10 ug/ml measured after overnight incubation by flow cytometry. It counts as functional, cell-based. The gist of the method: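 Heparin-anticoagulated whole blood from healthy volunteers was stimulated with graded concentrations at 37 °C overnight. It was then stained 30 min at 37 °C in the dark with CD3-PE, CD56-APC and CD69-PE-Cy7, followed by one-step erythrocyte lysis and fixation. NK cells were gated as CD3-CD56+ from 100,000 events. Values are means of duplicates from a representative experiment.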
A general note: A flow cytometer gives signals particle by particle.

Structures are written as SMILES. The source made the active and inactive calls. The calls are words filed in the database; no cut-off is given here. Where only a bound is given, the exact number is not on record here.

What is called IC50 is the concentration that gives 50% inhibition. On to `CCCCCn1c(NC(C)=O)nc2ccccc21`, for which the half-inhibitory concentration (IC50) in assay [1] and in assay [2] was above 10 µM each time.
For `CCCCCn1c(N)nc2cc3ccccc3cc21`, the half-inhibitory concentration (IC50) in assay [1] and in assay [2] was above 10 µM each time.
Take `CCCCCn1c(N)nc2ccc3ccccc3c21`: the IC50 in assay [1] and in assay [2] was above 10 µM each time.
Turning to `CCCCCn1c(N)nc2c(OCc3ccccc3)cccc21`, the IC50 in assay [1] and in assay [2] was above 10 µM in each case.
With `CCCCCn1c(N)nc2c(Cc3ccccc3)cccc21`, the IC50 in assay [1] and in assay [2] was above 10 µM in each case.
With `CCCCCn1c(N)nc2c(C)cccc21`, the result in assay [3] and in assay [4] was Active. For the same compound, the outcome in assay [5] was inactive.
For the compound `CCCCCn1c(N)nc2c(-c3ccccc3)cccc21`, the IC50 in assay [1] and in assay [2] was above 10 µM throughout.
